Here are results for 23 compounds from ChEMBL document CHEMBL3112517, “Identification of dihydrostilbenes in Pholidota chinensis as a new scaffold for GABAA receptor modulators” (Bioorg Med Chem, 2014).

The source made the active and inactive calls. The rule behind the calls is not given here.

What all share (type): cell-based
The species entered for test [1] is Rattus norvegicus. The experiment in a line: Allosteric modulation of rat GABAA alpha1beta2gamma2S receptor expressed in Xenopus laevis oocytes assessed as potentiation of GABA-induced chloride ion current at holding potential -70 mV at 100 uM by two-microelectrode voltage clamp assay relative to GABA-treated control. A digest of the protocol:
(§1)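 Stage V–VI Xenopus laevis oocytes were injected with 50 nL of rat α1, β2 and γ2S cRNA mixed 1:1:10 (about 300–3000 pg/nL per subunit), stored at 18 °C in ND96, and recorded on days 1–5. Two-electrode clamp was at −70 mV in pH 7.4 HEPES bath. Compound was applied by fast perfusion with GABA EC3–10, in 1% DMSO final. Enhancement = I(GABA+Comp)/IGABA − 1.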

Test [2] is filed under the species Rattus norvegicus. The experiment in a line: Modulation of rat GABAA alpha1beta2gamma2S receptor expressed in Xenopus laevis oocytes assessed as potentiation of EC5 to 10 GABA-induced chloride ion current at holding potential -70 mV at 1 uM by two-microelectrode voltage clamp assay relative to GABA-treated control. Put shortly: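 Stage V–VI oocytes injected with rat α1, β2 and γ2S cRNAs (1:1:10), kept at 18 °C in ND96 and recorded 1–5 days later at −70 mV. Bath: 90 mM NaCl, 1 mM KCl, 1 mM MgCl2, 1 mM CaCl2, 5 mM HEPES, pH 7.4. Compound from 100 mM DMSO stock co-applied with GABA EC3–10 by fast perfusion, final DMSO 1%. Enhancement = I(GABA+comp)/IGABA − 1.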

For test [3], the species on record is Rattus norvegicus. Briefly: Agonist activity rat GABAA alpha1beta2gamma2S receptor expressed in Xenopus laevis oocytes assessed as potentiation of GABA-induced chloride ion current at holding potential -70 mV at <100 uM compound treated prior to GABA challenge by two-microelectrode voltage clamp assay.
The species named for test [4] is Rattus norvegicus. Briefly: Allosteric modulation of rat GABAA alpha1beta2gamma2S receptor expressed in Xenopus laevis oocytes assessed as potentiation of EC3 to 10 GABA-induced chloride ion current at holding potential -70 mV at 1 to 300 uM by two-microelectrode voltage clamp assay relative to GABA-treated control. A digest of the protocol: as §1
The species named for test [5] is Rattus norvegicus. Briefly: (§2) Allosteric modulation of rat GABAA alpha1beta2gamma2S receptor expressed in Xenopus laevis oocytes assessed as potentiation of EC3 to 10 GABA-induced chloride ion current at holding potential -70 mV by two-microelectrode voltage clamp assay. Put shortly: as §1
Test [6] in a line: as §2. A digest of the protocol:
as §1

The species named for test [7] is Rattus norvegicus. The experiment in a line: Allosteric modulation of rat GABAA alpha1beta2gamma2S receptor expressed in Xenopus laevis oocytes assessed as potentiation of EC3 to 10 GABA-induced chloride ion current at holding potential -70 mV at 500 uM by two-microelectrode voltage clamp assay relative to GABA-treated control. Put shortly: as §1

For `C(=C\c1ccccc1)/c1ccccc1`, the Activity in the test listed under Rattus norvegicus [1] was -11.3%. On the same count and under the same terms, as for `Oc1cc(O)cc(/C=C/c2ccc(O)cc2O)c1`, the figure is -19.7%; as for `COc1ccc(CCc2ccccc2F)cc1`, -16.8%; as for `COc1ccc(/C=C/c2ccccc2F)cc1`, -22.9%. Regarding `CN1C(=O)CN=C(c2ccccc2)c2cc(Cl)ccc21`, the Activity in the test filed under Rattus norvegicus [2] was 231%. Regarding `Oc1ccc(/C=C/c2cc(O)cc(O)c2)cc1`, the Activity in the test filed under Rattus norvegicus [1] is 122%. As for `Oc1cc(O)cc(CCc2ccc(O)c(O)c2)c1`, in the test listed under Rattus norvegicus [1], the Activity turned out to be 86.3%. With `COc1cc(/C=C/c2ccc(OC)c(OC)c2)cc(OC)c1`, the Activity in the test listed under Rattus norvegicus [1] was 101%. Turning to `C(=C(c1ccccc1)c1ccccc1)c1ccccc1`, the Activity in the test filed under Rattus norvegicus [1] was -7.3%.

Take `CC(=O)Oc1ccc(/C=C/c2cc(OC(C)=O)cc(OC(C)=O)c2)cc1`: the Activity in the test filed under Rattus norvegicus [1] was found to be 123%. Usually EC50 stands for the concentration giving half of the maximal effect. Regarding `COc1cc(CCc2ccc(OC)c(OC)c2)cc(OC)c1`, the outcome in the test listed under Rattus norvegicus [3] was inactive. The Imax in the test filed under Rattus norvegicus [4] was found to be 871%. Further, the values for the Activity result in the test listed under Rattus norvegicus [5] and in the test listed under Rattus norvegicus [1] were “Dose-dependent effect” and 544%, respectively. In addition, the concentration for a half-maximal effect (EC50) in test [6] was found to be 20.2 µM. Consider `c1ccc(CCc2ccccc2)cc1`, for which the Activity in the test listed under Rattus norvegicus [1] is 8.3%. Take `Br[C@H](c1ccccc1)[C@@H](Br)c1ccccc1`: the Activity in the test filed under Rattus norvegicus [1] is -12.9%.

Regarding `COc1ccc(/C=C/c2ccc(OC)cc2)cc1`, the Activity in the test listed under Rattus norvegicus [1] is -24.8%. Same read-out and setting: as for `Oc1cc(O)cc(/C=C/c2ccc(O)c(O)c2)c1`, the figure is -35.4%; as for `c1ccc(CC(c2ccccc2)c2ccccc2)cc1`, 51.6%. Same read-out and setting: as for `CC(=O)Oc1ccc(CCc2cc(OC(C)=O)cc(OC(C)=O)c2)cc1`, the figure is 228%; as for `COc1cc(/C=C/c2ccc(O)cc2)cc(OC)c1`, 212%; as for `COc1ccc(CCc2ccc(OC)cc2)cc1`, -20.9%. Regarding `Oc1cc(O)cc(CCc2ccc(O)cc2O)c1`, in the test listed under Rattus norvegicus [1], the Activity came out at 44.1%. Turning to `COc1cc(O)cc(/C=C\c2cccc(O)c2)c1`, the outcome in the test filed under Rattus norvegicus [3] was inactive. For the same compound, in the test filed under Rattus norvegicus [7], the Imax came to 787%. In addition, the values for the Activity result in the test filed under Rattus norvegicus [5] and in the test listed under Rattus norvegicus [1] were “Dose-dependent effect” and 192%, respectively. The concentration giving a half-maximal response (EC50) in test [6] was 176 µM. Take `C(=C/c1ccccc1)/c1ccccc1`: in the test filed under Rattus norvegicus [1], the Activity was found to be 12.6%. For `Oc1ccc(CCc2cc(O)cc(O)c2)cc1`, in the test filed under Rattus norvegicus [1], the Activity is 162%.
